# In ChEMBL document CHEMBL1124455, “Benzodiazepine receptor binding activity of 6,9-disubstituted purines” (J Med Chem, 1989):
# Experiments:
# [1] = biological target: T1, GABA-A receptor; anion channel (Rattus norvegicus) (UniProt O09028+P15431+P18506+P18508+P19969+P20236+P23574+P23576+P28471+P28473+P30191+P62813+P63079+P63138+Q91ZM7+Q9ES14); assay: The percent inhibition of [3H]diazepam binding to the benzodiazepine receptor of rat brain elicited by 100 uM of compound
# [2] = biological target: GABA-A receptor; anion channel; assay: Concentration that inhibits binding of 1.5 nM [3H]diazepam to rat brain benzodiazepine receptor
# Procedure, shortened: (§1)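 Membranes from male Sprague-Dawley rat brain (110–220 g; cerebellum and pons medulla removed), homogenized in 0.32 M sucrose. The 30000g pellet was stored frozen and resuspended in Tris-HCl pH 7.5. Filtered on GF/C and washed with ice-cold buffer, then scintillation counted.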
# Rattus norvegicus [3] = assay: Effect on conflict responding in Long-Evans rats when 25 mg/kg was administered by oral gavage in a modified Geller-Seifter conflict schedule.; type: functional
# Procedure, shortened: (§2)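 Rats run on a modified Geller-Seifter conflict schedule. Shock was 0.00 mA for the first response of each conflict period, rising by 0.05 mA per successive response. 25 mg/kg given by oral gavage as a 0.5% methylcellulose suspension, 60 min before the operant session. Result is percent change in conflict responses versus the preceding day, mean and SEM, at least four rats.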
# [4] = biological target: T1, GABA-A receptor; anion channel (Rattus norvegicus); assay: Percent inhibition of [3H]diazepam binding to rat brain GABA-A benzodiazepine receptor at 100 uM
# Procedure, shortened: as §1, with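 “7.5. […]” for “7.5.”, “counted. Percent inhibition of specific binding at 100 μM; IC50 usually determined when >75%.” for “counted.”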
# Rattus norvegicus [5] = assay: Effect on conflict responding in Long-Evans rats when 25 mg/kg was administered by oral gavage in a modified Geller-Seifter conflict schedule and the value ranges from -10 to + 13; type: functional; procedure, shortened: as §2
# Rattus norvegicus [6] = assay: Effect on conflict responding in Long-Evans rats when 10 mg/kg was administered by oral gavage in a modified Geller-Seifter conflict schedule.; type: functional
# Procedure, shortened: (§3)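 Rats on a modified Geller-Seifter operant conflict schedule were dosed by oral gavage as a 0.5% methylcellulose suspension 60 min before the session. Shock was 0.00 mA for the first response in each conflict period, rising 0.05 mA with each further response. The value is the percent change in conflict responses from the preceding day, as mean and SEM of at least four rats.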
# Rattus norvegicus [7] = assay: Effect on conflict responding in Long-Evans rats when 5 mg/kg was administered by oral gavage in a modified Geller-Seifter conflict schedule.; type: functional; procedure, shortened: as §3
# [8] = in the assay text read “10 uM” for “100 uM”
Structure (SMILES),IC50 [2],inhibition [1],further results
CN(C)c1ncnc2c1ncn2Cc1ccc(O)cc1,–,–,"inhibition [1, 8]: 15%"
CN(C)c1ncnc2c1ncn2C1CCCc2ccccc21 (stereo unspecified),22 µM,–,–
CN(C)c1ncnc2c1ncn2Cc1ccccc1N,–,–,"inhibition [1, 8]: 19%"
CN(C)c1ncnc2c1ncn2Cc1ccccc1F,5.4 µM,–,Change in conflict (Rattus norvegicus [3]): 17%
COc1cccc(Cn2cnc3c(N(C)C)ncnc32)c1,–,70%,–
CN(C)c1ncnc2c1ncn2Cc1cccc(O)c1,1.2 µM,–,Change in conflict (Rattus norvegicus [3]): 2%
OCCNc1ncnc2c1ncn2Cc1ccccc1,–,–,inhibition [4]: 73%
Cn1cnc2c(ncn2Cc2ccccc2)c1=O,15.5 µM,–,Change in conflict (Rattus norvegicus [3]): -16%
CN(C)c1ncnc2c1ncn2CCc1ccccc1,–,0%,–
Clc1ncnc2c1ncn2Cc1ccccc1,–,40%,–
CN(C)c1ncnc2c1ncn2Cc1ccccc1[N+](=O)[O-],–,–,"inhibition [1, 8]: 48%"
CCN(CC)c1ncnc2c1ncn2Cc1ccccc1,–,83%,–
Cc1cccc(Cn2cnc3c(N(C)C)ncnc32)c1,–,62%,–
CN(C)c1ncnc2c1ncn2Cc1cccc([N+](=O)[O-])c1,–,48%,–
CN(C)c1ncnc2c1ncn2CCCc1ccccc1,–,0%,–
CN(c1ncnc2c1ncn2Cc1ccccc1)C1CCCC1,14 µM,–,Change in conflict (Rattus norvegicus [5]): -10%
Cc1ccccc1Cn1cnc2c(N(C)C)ncnc21,–,70%,–
CSc1ncnc2c1ncn2Cc1ccccc1,3.3 µM,–,Change in conflict (Rattus norvegicus [3]): 13%
CN(C)c1ncnc2c1ncn2Cc1ccc(Cl)cc1,–,24%,–
CN(C)c1ncnc2c1ncn2Cc1cccc(CO)c1,5 µM,–,Change in conflict (Rattus norvegicus [3]): 4%

Structure (SMILES),IC50 [2],inhibition [1],further results
CN(C)c1ncnc2c1ncn2Cc1ccc([N+](=O)[O-])cc1,–,23%,–
Nc1ncnc2c1ncn2Cc1ccccc1 [9-BENZYL-9H-ADENINE],37 µM,–,–
Cc1ccc(Cn2cnc3c(N(C)C)ncnc32)cc1,–,22%,–
CN(C)c1ncnc2c1ncn2Cc1cccc(I)c1,–,64%,–
CN(C)c1ncnc2c1ncn2Cc1cccc(OC(=O)C(C)(C)C)c1,1.6 µM,–,Change in conflict (Rattus norvegicus [3]): 6%
CN(C)c1ncnc2c1ncn2Cc1ccc(N)cc1,–,67%,–
CC(=O)Oc1cccc(Cn2cnc3c(N(C)C)ncnc32)c1,0.44 µM,–,Change in conflict (Rattus norvegicus [3]): 2%
CCNc1ncnc2c1ncn2Cc1ccccc1,19 µM,–,–
c1ccc(Cn2cnc3c(N4CCCC4)ncnc32)cc1,16 µM,–,Change in conflict (Rattus norvegicus [3]): 10%
CN(C)c1ncnc2c1ncn2Cc1cccc(N)c1,0.9 µM,–,Change in conflict (Rattus norvegicus [3]): 4%
CN(C)c1ncnc2c1ncn2Cc1ccc(C#N)cc1,–,26%,–
CN(C)c1ncnc2c1ncn2C1Cc2ccccc2C1,–,–,inhibition [4]: 48%
COc1ccc(Cn2cnc3c(N(C)C)ncnc32)cc1,–,0%,–
C[C@@H](c1ccccc1)n1cnc2c(N(C)C)ncnc21,2.1 µM,–,Change in conflict (Rattus norvegicus [3]): 5%
Oc1ncnc2c1ncn2Cc1ccccc1,19 µM,–,–
CNc1ncnc2c1ncn2Cc1ccccc1,24 µM,–,Change in conflict (Rattus norvegicus [3]): -3%
CN(C)c1ncnc2c1ncn2C(c1ccccc1)c1ccccc1,17 µM,–,–
CN(C)c1ncnc2c1ncn2Cc1ccccc1,13 µM,–,Change in conflict (Rattus norvegicus [3]): -17%
CN(C)c1ncnc2c1ncn2Cc1cccc(Cl)c1,–,59%,–
CCN(C)c1ncnc2c1ncn2Cc1ccccc1,19 µM,–,–

Structure (SMILES),IC50 [2],inhibition [1],further results
C[C@H](c1ccccc1)n1cnc2c(N(C)C)ncnc21,–,56%,–
CN(C)c1ncnc2c1ncn2C,–,0%,–
c1ccc(Cn2cnc3c(NC4CC4)ncnc32)cc1,–,–,inhibition [4]: 68%
CNC1=Nc2ccc(Cl)cc2C(c2ccccc2)=[N+]([O-])C1 [CHLORDIAZEPOXIDE],0.2 µM,–,Change in conflict (Rattus norvegicus [3]): 67%; Change in conflict (Rattus norvegicus [6]): 46%; Change in conflict (Rattus norvegicus [7]): 24%
c1ccc(Cn2cnc3cncnc32)cc1,–,–,inhibition [4]: 34%
CN(C)c1ncnc2c1ncn2Cc1ccccc1Cl,13 µM,–,–
CN(C)c1ncnc2c1ncn2Cc1ccc(F)cc1,–,23%,–
COc1ncnc2c1ncn2Cc1ccccc1 [9-BENZYL-6-METHOXY-9H-PURINE],14 µM,–,Change in conflict (Rattus norvegicus [3]): 26%
CN(C)c1ncnc2c1ncn2-c1ccccc1,–,–,inhibition [4]: 0%
CN(C)c1ncnc2c1ncn2Cc1cccc(F)c1,7.3 µM,–,–
CN(C)c1ncnc2c1ncn2Cc1cccc(C(F)(F)F)c1,–,49%,–
CN(C)c1ncnc2c1ncn2Cc1cccc(C#N)c1,–,70%,–
COc1ccccc1Cn1cnc2c(N(C)C)ncnc21,20 µM,–,–
CC(=O)Nc1ccc(Cn2cnc3c(N(C)C)ncnc32)cc1,–,22%,–
CN(C)c1ncnc2nc[nH]c12,–,57%,–
CN(C)c1ncnc2c1ncn2Cc1cccc(Br)c1,–,63%,–
CN(C)c1ncnc2c1ncn2Cc1ccc(OCc2ccccc2)cc1,–,11%,–
c1ccc(Cn2cnc3c(N4CCC4)ncnc32)cc1,15 µM,–,Change in conflict (Rattus norvegicus [3]): -7%
